In PMC8686831 (Molecular pharmaceutics, 2021):

What was measured:
[1] = tested on: healthy athymic nude mice; assay: ^127I-PARPi toxicity study in healthy mice; assay type: in vivo; details: 2.05 mg/kg intravenously
[2] = tested on: HCT116 p53^−/− subcutaneous xenograft tumors; assay: Survival study in subcutaneous xenograft mice; assay type: in vivo, athymic nude mice
Procedure, shortened: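 Nude mice carried s.c. HCT116 p53+/+ or p53−/− xenografts (10^6 cells, 1:1 media/matrigel). At a mean tumor volume of 100 ± 10 mm3 they were randomized. Dosing was i.v. every 3–4 days for 5 cycles: approximately 74 MBq test compound in 100 μL 30% PEG300 vehicle, or vehicle alone. The p53−/− study added a stable-iodine analogue cohort (approx. 80 μg/kg). Weights were taken daily. Endpoints: distress, significant weight loss, tumor >800 mm3, or ulceration >5 mm.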

Compound: O=C(c1cccc([127I])c1)N1CCN(C(=O)c2cc(Cc3n[nH]c(=O)c4ccccc34)ccc2F)CC1 [^127I-PARPi]
- Toxicity (immunohistochemical and blood chemistry analysis) ([1]; healthy mice): no toxicity was observed
- Markers associated with liver toxicity (ALP, ALT, AST) ([1]; vs. vehicle): no significant variation compared to vehicle cohorts
- Effect on overall / median survival compared to vehicle [2]: No significant increase in median survival
- Improvement of median survival compared to vehicle control group [2]: +26%
- Median survival (weeks) ([2]; i.v., ^123I-MAPi 74 MBq or ^127I-PARPi approx. 80 μg/kg, every 3–4 days, 5 cycles): 3.071 weeks
